Test results reported in ChEMBL document CHEMBL1153716, “Constrained peptidomimetics reveal detailed geometric requirements of covalent prolyl oligopeptidase inhibitors” (J Med Chem, 2009).
Active and inactive are the calls of the source. The calls are words filed in the database; no cut-off is given here.

Key:
[1] = target: Dipeptidyl peptidase 4 (Homo sapiens) (UniProt P27487); assay: Inhibition of DPP4 in human astrocyte derived cell extracts assessed as blockade of Gly-Pro-AMC substrate hydrolysis at 100 uM by fluorimetric assay
Summary of the method: (§1)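 Confluent human cells (glioblastoma LN18, LN229, LNZ308; brain endothelial HCEC; lung PO03 or skin PG98/5 fibroblasts) grown in DMEM with 4.5 g/L glucose and 10% FCS, then lysed in PBS (pH 7.2-7.4) containing 0.1% Triton X-100. Compound was diluted from methanol stock into water and preincubated 5-10 min at room temperature. Gly-Pro-AMC was then added. Duplicate wells.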

[2] = target: Dipeptidyl peptidase 4 (Homo sapiens) (UniProt P27487); assay: Inhibition of DPP4 in human brain derived endothelial cell extracts assessed as blockade of Gly-Pro-AMC substrate hydrolysis at 100 uM by fluorimetric assay; assay type: cell-free; summary of the method: as §1
[3] = target: Dipeptidyl peptidase 4 (Homo sapiens) (UniProt P27487); assay: Inhibition of DPP4 in human fibroblast extracts assessed as blockade of Gly-Pro-AMC substrate hydrolysis at 100 uM by fluorimetric assay; summary of the method: as §1
Prolyl endopeptidase [4] = target: T1, Prolyl endopeptidase (Homo sapiens, UniProt P48147); assay: Inhibition of prolyl oligopeptidase in intact human LN229 cells assessed as blockade of Z-Gly-Pro-AMC substrate hydrolysis by fluorimetric assay; assay type: cell-based
T1 sequence (P48147 whole entry): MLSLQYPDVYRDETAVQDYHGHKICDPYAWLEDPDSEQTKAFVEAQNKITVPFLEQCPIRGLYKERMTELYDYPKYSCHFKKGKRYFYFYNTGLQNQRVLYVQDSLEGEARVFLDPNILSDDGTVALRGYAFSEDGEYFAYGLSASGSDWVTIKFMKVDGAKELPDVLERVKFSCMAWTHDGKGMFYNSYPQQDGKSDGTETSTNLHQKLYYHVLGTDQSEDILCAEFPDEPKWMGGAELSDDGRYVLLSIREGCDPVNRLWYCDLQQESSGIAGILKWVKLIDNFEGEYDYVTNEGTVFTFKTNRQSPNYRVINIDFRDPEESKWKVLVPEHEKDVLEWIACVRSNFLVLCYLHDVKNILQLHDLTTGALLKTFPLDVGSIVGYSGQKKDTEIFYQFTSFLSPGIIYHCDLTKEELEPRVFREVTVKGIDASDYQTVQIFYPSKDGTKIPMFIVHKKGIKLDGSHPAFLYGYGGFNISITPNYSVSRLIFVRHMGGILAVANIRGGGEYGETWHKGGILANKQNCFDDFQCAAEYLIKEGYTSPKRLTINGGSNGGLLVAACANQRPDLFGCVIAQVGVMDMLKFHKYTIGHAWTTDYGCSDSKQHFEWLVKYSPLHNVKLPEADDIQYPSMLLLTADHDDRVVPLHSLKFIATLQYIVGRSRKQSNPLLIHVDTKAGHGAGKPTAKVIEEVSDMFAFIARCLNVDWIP

Prolyl endopeptidase [5] = target: T1, Prolyl endopeptidase; assay: Inhibition of prolyl oligopeptidase in human LN229 cell extracts assessed as blockade of Z-Gly-Pro-AMC substrate hydrolysis by fluorimetric assay
Prolyl endopeptidase [6] = target: T1, Prolyl endopeptidase; assay: Inhibition of prolyl oligopeptidase in intact human LNZ308 cells assessed as blockade of Z-Gly-Pro-AMC substrate hydrolysis by fluorimetric assay; assay type: cell-based
Prolyl endopeptidase [7] = target: T1, Prolyl endopeptidase; assay: Inhibition of prolyl oligopeptidase in human LNZ308 cell extracts assessed as blockade of Z-Gly-Pro-AMC substrate hydrolysis by fluorimetric assay
Prolyl endopeptidase [8] = target: T1, Prolyl endopeptidase; assay: Inhibition of prolyl oligopeptidase in intact human HCEC cells assessed as blockade of Z-Gly-Pro-AMC substrate hydrolysis by fluorimetric assay; assay type: cell-based
Prolyl endopeptidase [9] = target: T1, Prolyl endopeptidase; assay: Inhibition of prolyl oligopeptidase in human HCEC cell extracts assessed as blockade of Z-Gly-Pro-AMC substrate hydrolysis by fluorimetric assay; assay type: cell-free
[10] = target: Dipeptidyl peptidase 4 (Homo sapiens) (UniProt P27487); assay: Inhibition of DPP4 in intact human astrocyte derived cells assessed as blockade of Gly-Pro-AMC substrate hydrolysis at 100 uM by fluorimetric assay
Summary of the method: (§2)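 Confluent intact human glioblastoma (LN18, LN229, LNZ308), brain endothelial HCEC, or lung PO03 and skin PG98/5 fibroblast monolayers kept in PBS (pH 7.2-7.4) without detergent. Compound was diluted from methanol stock into water and preincubated 5-10 min at room temperature. Gly-Pro-AMC was then added and hydrolysis read by fluorescence. Duplicate wells.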

[11] = target: Dipeptidyl peptidase 4 (Homo sapiens) (UniProt P27487); assay: Inhibition of DPP4 in intact human brain derived endothelial cells assessed as blockade of Gly-Pro-AMC substrate hydrolysis at 100 uM by fluorimetric assay; assay type: cell-based; conditions: Endothelial cell; summary of the method: as §2
[12] = target: Dipeptidyl peptidase 4 (Homo sapiens) (UniProt P27487); assay: Inhibition of DPP4 in intact human fibroblasts assessed as blockade of Gly-Pro-AMC substrate hydrolysis at 100 uM by fluorimetric assay; summary of the method: as §2
[13] = target: T2, Prolyl endopeptidase (Homo sapiens) (UniProt P48147); assay: Inhibition of prolyl oligopeptidase in human astrocyte derived cell extracts assessed as blockade of Z-Gly-Pro-AMC substrate hydrolysis at 100 uM by fluorimetric assay
T2 sequence (whole entry): T1 sequence (P48147 whole entry)
Summary of the method: (§3)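 Confluent human glioblastoma (LN18, LN229, LNZ308), brain endothelial HCEC, or lung PO03 and skin PG98/5 fibroblasts extracted in PBS with 0.1% Triton X-100. Compound was diluted from methanol stock into water and preincubated 5-10 min at room temperature. Z-Gly-Pro-AMC was then added and read by fluorescence. Duplicate wells.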

[14] = target: T2, Prolyl endopeptidase (Homo sapiens); assay: Inhibition of prolyl oligopeptidase in human brain derived endothelial cell extracts assessed as blockade of Z-Gly-Pro-AMC substrate hydrolysis at 100 uM by fluorimetric assay; assay type: cell-free; summary of the method: as §3
[15] = target: T2, Prolyl endopeptidase (Homo sapiens); assay: Inhibition of prolyl oligopeptidase in human fibroblast extracts assessed as blockade of Z-Gly-Pro-AMC substrate hydrolysis at 100 uM by fluorimetric assay; summary of the method: as §3
[16] = target: T2, Prolyl endopeptidase (Homo sapiens); assay: Inhibition of prolyl oligopeptidase in intact human astrocyte derived cells assessed as blockade of Z-Gly-Pro-AMC substrate hydrolysis at 100 uM by fluorimetric assay
Summary of the method: (§4)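 Intact confluent human glioblastoma (LN18, LN229, LNZ308), brain endothelial HCEC, or lung PO03 and skin PG98/5 fibroblast monolayers in PBS (pH 7.2-7.4), cells grown beforehand in DMEM with 10% FCS. Compound was diluted from methanol stock into water and preincubated 5-10 min at room temperature. Z-Gly-Pro-AMC was then added and read fluorimetrically. Duplicate wells.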

[17] = target: T2, Prolyl endopeptidase (Homo sapiens); assay: Inhibition of prolyl oligopeptidase in intact human brain derived endothelial cells assessed as blockade of Z-Gly-Pro-AMC substrate hydrolysis at 100 uM by fluorimetric assay; assay type: cell-based; conditions: Endothelial cell; summary of the method: as §4
[18] = target: T2, Prolyl endopeptidase (Homo sapiens); assay: Inhibition of prolyl oligopeptidase in intact human fibroblasts assessed as blockade of Z-Gly-Pro-AMC substrate hydrolysis at 100 uM by fluorimetric assay; summary of the method: as §4

Dipeptidyl peptidase 4 (Homo sapiens), sequence (P27487 whole entry, looked up): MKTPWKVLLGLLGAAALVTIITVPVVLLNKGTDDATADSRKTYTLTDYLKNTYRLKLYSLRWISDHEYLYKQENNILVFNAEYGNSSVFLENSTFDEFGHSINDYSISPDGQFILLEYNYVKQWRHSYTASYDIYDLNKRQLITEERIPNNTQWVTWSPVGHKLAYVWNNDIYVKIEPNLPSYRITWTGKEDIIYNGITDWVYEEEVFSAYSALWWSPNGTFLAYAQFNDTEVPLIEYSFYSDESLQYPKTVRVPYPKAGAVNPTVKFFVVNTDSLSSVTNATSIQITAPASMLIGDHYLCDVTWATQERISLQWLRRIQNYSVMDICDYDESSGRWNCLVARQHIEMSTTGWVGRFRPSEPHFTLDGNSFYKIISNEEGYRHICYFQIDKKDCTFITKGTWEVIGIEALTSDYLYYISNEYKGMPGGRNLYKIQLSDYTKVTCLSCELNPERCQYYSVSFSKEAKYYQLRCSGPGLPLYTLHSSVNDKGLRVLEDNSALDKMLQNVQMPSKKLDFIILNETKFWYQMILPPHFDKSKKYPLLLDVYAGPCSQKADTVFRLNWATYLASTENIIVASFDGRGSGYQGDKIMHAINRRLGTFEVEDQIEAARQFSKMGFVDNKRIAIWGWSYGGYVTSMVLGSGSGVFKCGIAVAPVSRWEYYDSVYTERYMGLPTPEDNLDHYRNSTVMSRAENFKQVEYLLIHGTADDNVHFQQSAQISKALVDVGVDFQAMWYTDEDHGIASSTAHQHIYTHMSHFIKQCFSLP

Structure (SMILES) | inhibition [1] | inhibition [2] | inhibition [3] | IC50 (Prolyl endopeptidase [4]) | IC50 (Prolyl endopeptidase [5]) | IC50 (Prolyl endopeptidase [6]) | IC50 (Prolyl endopeptidase [7]) | IC50 (Prolyl endopeptidase [8]) | IC50 (Prolyl endopeptidase [9]) | inhibition [10] | inhibition [11] | inhibition [12] | inhibition [13] | inhibition [14] | inhibition [15] | inhibition [16] | inhibition [17] | inhibition [18]
N#C[C@@H]1CS[C@H]2C[C@@H](NC(=O)OCc3ccccc3)C(=O)N12 | inactive | inactive | inactive | 2000 nM | 500 nM | 2500 nM | 200 nM | 1300 nM | 700 nM | inactive | inactive | inactive | – | – | – | – | – | –
N#C[C@@H]1CO[C@H]2C[C@H](NC(=O)OCc3ccccc3)C(=O)N12 | inactive | inactive | inactive | – | – | – | – | – | – | inactive | inactive | inactive | inactive | inactive | 10% | inactive | inactive | 10%
N#C[C@H]1CS[C@@H]2C[C@H](NC(=O)OCc3ccccc3)C(=O)N12 | inactive | inactive | inactive | – | – | – | – | – | – | inactive | inactive | inactive | 10% | 10% | inactive | inactive | inactive | inactive
C[C@H]1O[C@H]2C[C@H](NC(=O)OCc3ccccc3)C(=O)N2[C@@H]1C#N | inactive | inactive | inactive | – | – | – | – | – | – | inactive | inactive | inactive | 10% | 10% | inactive | inactive | 10% | inactive
CC(C)(C)OC(=O)N1CCC[C@H]1C#N | inactive | inactive | inactive | – | – | – | – | – | – | inactive | inactive | inactive | inactive | inactive | inactive | inactive | inactive | inactive
C[C@H]1O[C@H]2C[C@@H](NC(=O)OCc3ccccc3)C(=O)N2[C@@H]1C#N | inactive | inactive | inactive | – | – | – | – | – | – | inactive | inactive | inactive | 10% | 10% | inactive | inactive | 10% | inactive
